Molecules are shown by their SMILES. Active and inactive are the calls of the source.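 Rule for the calls: active = signal-lowering compounds whose fitted half-maximal concentration is at most ten times the top tested dose; inconclusive = flat fit at 30 to 70% inhibition, or poor fit; inactive = the rest.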

Consider 18 compounds from PubChem BioAssay AID504390 (Broad Institute, 2011).

Tested on in one assay: not listed separately
Briefly: Hsp90 function inhibitors in yeast, dose response, S. cerevisiae, luminescence, dry powder, set 2 (AID 504390). The conditions noted are these: S. cerevisiae GRE-lacZ reporter, Hsp90 function, luminescence; at 26 µM (top of the series). Put shortly: (§1)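 Detection: β-galactosidase luminescence after 25 min development at 30 °C / System: Saccharomyces yeast reporter strain, glucocorticoid response element driving β-galactosidase / Schedule: 75 min treatment at 30 °C with agitation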
Turning to `CN1CCN(C(=O)Cn2c3ccccc3c3nc4n(c(=O)c32)CCS4)CC1`, the activity change, negative = inhibition was 52.6% (inactive). Take `COC(=O)n1nc(-c2ccccc2)c2ccccc21`: the activity change, negative = inhibition was 10.4% (inactive).

For `O=C(Cn1c2ccccc2c2nc3n(c(=O)c21)CCS3)N1CCC(F)(F)C1`, the activity change, negative = inhibition is 29.5% (inactive). On to `O=C(Cn1c2ccccc2c2nc3n(c(=O)c21)CCS3)N1CCC(F)(F)CC1`, for which the activity change, negative = inhibition is 4.34% (inactive). `O=C(Cn1c2ccccc2c2nc3n(c(=O)c21)CCS3)N1CCCC1`: the activity change, negative = inhibition was -14.7% (inactive).

With `O=C(O)Cn1c2ccccc2c2nc3n(c(=O)c21)CCS3`, the activity change, negative = inhibition is 10.8% (inactive). Regarding `O=C(Cn1c2ccccc2c2nc3n(c(=O)c21)CCS3)N1CC=CC1`, the activity change, negative = inhibition was 20.7% (inactive). `CCc1nn(CC(=O)OC)c2ccccc12`: the activity change, negative = inhibition was 35.3% (inactive). Take `COC(=O)Cn1nc(C2CC2)c2ccccc21`: the activity change, negative = inhibition is -20.4% (inactive). `c1ccc(-c2nn(Cc3nnco3)c3ccccc23)cc1`: the activity change, negative = inhibition is -30.7% (inactive).

Take `O=C(Cn1c2ccc(F)cc2c2nc3n(c(=O)c21)CCS3)N1CCCC1`: the activity change, negative = inhibition was 39.4% (inactive).

With `CC1(O)CN(C(=O)Cn2c3ccccc3c3nc4n(c(=O)c32)CCS4)C1`, the activity change, negative = inhibition was 25.6% (inactive).

A further assay relates to S. cerevisiae GRE-lacZ reporter, Hsp90 function, luminescence. The assay is described as above.
Conditions: not given
The gist of the method:
as §1
For orientation: AC50 means the concentration giving half of the maximal activity seen. With `COC(=O)Cn1nc(-c2cccc(C)c2)c2ccccc21`, the AC50 is 3.59 µM. Still for that read-out and setting: the value for `COC(=O)Cn1nc(C2CCCCC2)c2ccccc21` was 3.56 µM; that for `COC(=O)Cn1nc(C(C)(C)C)c2ccccc21` was 20.7 µM; that for `COC(=O)Cn1nc(-c2cccc(OC)c2)c2ccccc21` was 4.18 µM. Regarding `COC(=O)Cn1nc(-c2ccccc2)c2cccnc21`, the AC50 was 25.8 µM. In the case of `O=C(Cn1c2ccccc2c2nc3n(c(=O)c21)CCS3)N1CCCCC1`, the AC50 was 26.1 µM.
